ChEMBL document CHEMBL1140454, “Conformationally constrained analogues of 2-arachidonoylglycerol” (Bioorg Med Chem Lett, 2007)

How the values were obtained:
[1] = biological target: T1, Fatty-acid amide hydrolase 1 (Rattus norvegicus) (UniProt P97612); assay: Activity of partially purified Sprague-Dawley rat FAAH assessed as substrate hydrolysis
T1 sequence (whole entry): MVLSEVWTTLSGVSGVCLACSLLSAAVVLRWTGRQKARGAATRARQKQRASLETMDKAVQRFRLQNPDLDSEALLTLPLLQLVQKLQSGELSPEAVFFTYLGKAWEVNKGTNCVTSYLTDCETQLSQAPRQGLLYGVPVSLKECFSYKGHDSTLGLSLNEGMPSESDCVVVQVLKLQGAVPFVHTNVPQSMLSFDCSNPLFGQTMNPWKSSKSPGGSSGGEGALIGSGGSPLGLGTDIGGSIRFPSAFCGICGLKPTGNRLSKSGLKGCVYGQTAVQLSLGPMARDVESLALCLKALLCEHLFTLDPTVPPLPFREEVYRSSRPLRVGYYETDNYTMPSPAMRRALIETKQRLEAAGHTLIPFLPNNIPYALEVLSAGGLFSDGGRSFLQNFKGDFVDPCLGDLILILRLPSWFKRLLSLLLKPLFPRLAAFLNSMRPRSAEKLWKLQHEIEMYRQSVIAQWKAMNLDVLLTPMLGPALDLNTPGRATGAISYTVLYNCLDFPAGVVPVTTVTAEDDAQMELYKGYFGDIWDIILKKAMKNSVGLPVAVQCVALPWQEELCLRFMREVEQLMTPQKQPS

[2] = biological target: T2, Monoglyceride lipase (Rattus norvegicus) (UniProt Q8R431); assay: Activity of partially purified Sprague-Dawley rat MGL assessed as substrate hydrolysis
T2 sequence (whole entry): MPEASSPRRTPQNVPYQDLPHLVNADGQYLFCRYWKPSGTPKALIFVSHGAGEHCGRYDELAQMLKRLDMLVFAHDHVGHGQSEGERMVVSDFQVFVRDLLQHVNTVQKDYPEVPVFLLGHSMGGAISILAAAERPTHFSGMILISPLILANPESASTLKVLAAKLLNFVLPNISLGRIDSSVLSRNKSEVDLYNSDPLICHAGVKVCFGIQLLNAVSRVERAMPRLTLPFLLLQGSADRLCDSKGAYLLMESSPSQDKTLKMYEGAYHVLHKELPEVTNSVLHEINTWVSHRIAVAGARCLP

[3] = biological target: Cannabinoid receptor 2 (Mus musculus, UniProt P47936); assay: Displacement of [3H]CP-55940 from mouse spleen CB2 receptor; format: tissue-based
Sequence of Cannabinoid receptor 2 (P47936 whole entry): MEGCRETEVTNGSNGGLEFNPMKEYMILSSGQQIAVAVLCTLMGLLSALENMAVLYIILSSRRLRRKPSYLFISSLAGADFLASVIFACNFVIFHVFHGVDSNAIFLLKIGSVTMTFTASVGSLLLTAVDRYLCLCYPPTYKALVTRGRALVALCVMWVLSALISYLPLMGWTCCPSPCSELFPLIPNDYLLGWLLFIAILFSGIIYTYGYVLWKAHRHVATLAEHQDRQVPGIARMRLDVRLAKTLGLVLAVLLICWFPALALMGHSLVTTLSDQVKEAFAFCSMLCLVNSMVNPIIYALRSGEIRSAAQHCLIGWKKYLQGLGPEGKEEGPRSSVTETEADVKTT
Outline: (§1)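 Competition-equilibrium binding against [3H]CP55940, using rat brain membranes for CB1 and mouse spleen membranes for CB2. Some CB1 runs used membranes pretreated with PMSF. IC50 came from nonlinear regression and Ki was calculated from IC50. Points were run in duplicate, with values from single experiments.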

[4] = biological target: Cannabinoid receptor 1 (Rattus norvegicus, UniProt P20272); assay: Displacement of [3H]CP-55940 from rat brain CB1 receptor
Sequence of Cannabinoid receptor 1 (P20272 whole entry): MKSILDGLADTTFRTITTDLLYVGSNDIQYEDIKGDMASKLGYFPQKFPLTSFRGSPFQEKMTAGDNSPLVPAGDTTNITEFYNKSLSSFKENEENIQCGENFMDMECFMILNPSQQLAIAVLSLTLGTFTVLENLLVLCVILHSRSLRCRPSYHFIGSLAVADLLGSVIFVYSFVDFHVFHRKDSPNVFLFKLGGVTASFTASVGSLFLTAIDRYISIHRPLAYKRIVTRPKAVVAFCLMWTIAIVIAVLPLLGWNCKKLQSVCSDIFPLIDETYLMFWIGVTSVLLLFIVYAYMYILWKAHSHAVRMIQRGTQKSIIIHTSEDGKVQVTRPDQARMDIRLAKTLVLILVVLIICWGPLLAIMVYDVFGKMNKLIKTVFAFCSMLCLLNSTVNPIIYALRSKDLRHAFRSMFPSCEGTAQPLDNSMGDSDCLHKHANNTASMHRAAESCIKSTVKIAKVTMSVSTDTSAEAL
Outline: as §1

SMILES: CCCCC/C=C\C/C=C\C/C=C\C/C=C\CCCC(=O)OC(CO)CO
- hydrolysis [1]: 100%
- hydrolysis [2]: 74%

SMILES: CCCCC/C=C\C/C=C\C/C=C\C/C=C\CCCC(=O)O[C@@H]1[C@H](O)CCC[C@@H]1O
- hydrolysis [1]: 2%
- hydrolysis [2]: 2%

SMILES: CCCCC/C=C\C/C=C\C/C=C\C/C=C\CCCC(=O)O[C@H]1[C@H](O)CCC[C@@H]1O
- hydrolysis [1]: 78%
- hydrolysis [2]: 19%

SMILES: CCCCC/C=C\C/C=C\C/C=C\C/C=C\CCCC(=O)OC1C(O)CCCC1O (racemic)
- hydrolysis [1]: 100%
- hydrolysis [2]: 1%

SMILES: CCCCC/C=C\C/C=C\C/C=C\C/C=C\CCCC(=O)OC1C(=O)CCCC1O (racemic; form 1) [listing 1 of 2 here]
- Ki [3]: 0.41 µM

SMILES: CCCCC/C=C\C/C=C\C/C=C\C/C=C\CCCC(=O)OC1C(=O)CCCC1O (racemic; form 1) [listing 2 of 2 here]
- hydrolysis [1]: 91%
- hydrolysis [2]: 48%

SMILES: CCCCC/C=C\C/C=C\C/C=C\C/C=C\CCCC(=O)OC1C(=O)CCCC1O (racemic; form 2)
- hydrolysis [1]: 100%
- hydrolysis [2]: 8%

SMILES: CCCCC/C=C\C/C=C\C/C=C\C/C=C\CCCC(=O)OC1C(O)CCCC1O (single isomer, unassigned; (+)) [listing 1 of 2 here]
- Ki [4]: 0.36 µM
- Ki [3]: 0.37 µM

SMILES: CCCCC/C=C\C/C=C\C/C=C\C/C=C\CCCC(=O)OC1C(O)CCCC1O (single isomer, unassigned; (+)) [listing 2 of 2 here]
- hydrolysis [1]: 88%
- hydrolysis [2]: 10%

SMILES: CCCCC/C=C\C/C=C\C/C=C\C/C=C\CCCC(=O)OC1C(O)CCCC1O (single isomer, unassigned; (-)) [listing 1 of 2 here]
- Ki [4]: 0.77 µM
- Ki [3]: 1.2 µM

SMILES: CCCCC/C=C\C/C=C\C/C=C\C/C=C\CCCC(=O)OC1C(O)CCCC1O (single isomer, unassigned; (-)) [listing 2 of 2 here]
- hydrolysis [1]: 88%
- hydrolysis [2]: 13%
